Activity calls are given as the source filed them. The rule behind the calls is not given here.
These compounds were tested on Plutella xylostella (assay: Induction of response in unmated male Plutella xylostella (diamondback moth) assessed as landing moth level at 10 uL in presence of synthetic pheromone measured after 10 min by wind tunnel bioassays (Rvb hexane = 0%)).
Format: functional
Method in brief: (§1)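 Wind tunnel 240 × 30 × 30 cm. Moths acclimatized in the room ≥3 h beforehand. Filter-paper dispenser (4 × 2 cm) hung 15 cm high, loaded with 10 µL of GLV, synthetic pheromone (Z11-16:Ald/Z11-16:Ac/Z11-16:OH 1:1:0.01), a 1:1 mix, or hexane. Two moths released per replicate and watched 10 min; 20 replicates (40 insects) per treatment. Hexane control run twice daily; one treatment per day, tunnel washed between treatments.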

Compound	Activity [%]
CCC/C=C/C=O	85
C=CC(O)CCC (stereo unspecified)	60
CCCCCCO [1-HEXANOL]	70
CC/C=C\CCOC(C)=O [(Z)-hex-3-en-1-yl acetate]	95
CC/C=C\CCO [CIS-3-HEXENOL]	80
CCCCCC=O [HEXANAL]	75
CCCCCCOC(C)=O [HEXYL ACETATE]	55

Each compound was assayed on Plutella xylostella (assay: Induction of response in unmated male Plutella xylostella (diamondback moth) assessed as flying moth level at 10 uL in presence of synthetic pheromone measured after 10 min by wind tunnel bioassays (Rvb hexane = 5%)).
Format: functional
Method in brief: as §1

Compound	Activity [%]
CCC/C=C/C=O	90
C=CC(O)CCC (stereo unspecified)	65
CCCCCCO [1-HEXANOL]	75
CC/C=C\CCOC(C)=O [(Z)-hex-3-en-1-yl acetate]	100
CC/C=C\CCO [CIS-3-HEXENOL]	85
CCCCCC=O [HEXANAL]	80
CCCCCCOC(C)=O [HEXYL ACETATE]	60

The compounds below were run on Plutella xylostella (assay: Induction of response in mated female Plutella xylostella (diamondback moth) assessed as landing moth level at 10 uL measured after 10 min by wind tunnel bioassays (Rvb hexane = 0%)).
Format: functional
Method in brief: as §1

Compound	Activity [%]
CCC/C=C/C=O	50
C=CC(O)CCC (stereo unspecified)	20
CCCCCCO [1-HEXANOL]	20
CC/C=C\CCOC(C)=O [(Z)-hex-3-en-1-yl acetate]	55
CC/C=C\CCO [CIS-3-HEXENOL]	40
CCCCCC=O [HEXANAL]	25
CCCCCCOC(C)=O [HEXYL ACETATE]	10

These compounds were tested on Plutella xylostella (assay: Induction of response in mated female Plutella xylostella (diamondback moth) assessed as flying moth level at 10 uL measured after 10 min by wind tunnel bioassays (Rvb hexane = 5%)).
Format: functional
Method in brief: as §1

Compound	Activity [%]
CCC/C=C/C=O	55
C=CC(O)CCC (stereo unspecified)	10
CCCCCCO [1-HEXANOL]	15
CC/C=C\CCOC(C)=O [(Z)-hex-3-en-1-yl acetate]	60
CC/C=C\CCO [CIS-3-HEXENOL]	40
CCCCCC=O [HEXANAL]	30
CCCCCCOC(C)=O [HEXYL ACETATE]	5

What follows are compounds tested on Plutella xylostella (assay: Induction of response in unmated female Plutella xylostella (diamondback moth) assessed as landing moth level at 10 uL measured after 10 min by wind tunnel bioassays (Rvb hexane = 0%)).
Format: functional
Method in brief: as §1

Compound	Activity [%]
CCC/C=C/C=O	15
C=CC(O)CCC (stereo unspecified)	5
CCCCCCO [1-HEXANOL]	5
CC/C=C\CCOC(C)=O [(Z)-hex-3-en-1-yl acetate]	25
CC/C=C\CCO [CIS-3-HEXENOL]	15
CCCCCC=O [HEXANAL]	5
CCCCCCOC(C)=O [HEXYL ACETATE]	0

The compounds below were run on Plutella xylostella (assay: Induction of response in unmated female Plutella xylostella (diamondback moth) assessed as flying moth level at 10 uL measured after 10 min by wind tunnel bioassays (Rvb hexane = 5%)).
Format: functional
Method in brief: as §1

Compound	Activity [%]
CCC/C=C/C=O	20
C=CC(O)CCC (stereo unspecified)	0
CCCCCCO [1-HEXANOL]	5
CC/C=C\CCOC(C)=O [(Z)-hex-3-en-1-yl acetate]	20
CC/C=C\CCO [CIS-3-HEXENOL]	10
CCCCCC=O [HEXANAL]	5
CCCCCCOC(C)=O [HEXYL ACETATE]	5

Each compound was assayed on Plutella xylostella (assay: Induction of response in mated male Plutella xylostella (diamondback moth) assessed as landing moth level at 10 uL measured after 10 min by wind tunnel bioassays (Rvb hexane = 0%)).
Format: functional
Method in brief: as §1

Compound	Activity [%]
CCC/C=C/C=O	15
C=CC(O)CCC (stereo unspecified)	5
CCCCCCO [1-HEXANOL]	5
CC/C=C\CCOC(C)=O [(Z)-hex-3-en-1-yl acetate]	20
CC/C=C\CCO [CIS-3-HEXENOL]	10
CCCCCC=O [HEXANAL]	10
CCCCCCOC(C)=O [HEXYL ACETATE]	5

Each compound was assayed on Plutella xylostella (assay: Induction of response in mated male Plutella xylostella (diamondback moth) assessed as flying moth level at 10 uL measured after 10 min by wind tunnel bioassays (Rvb hexane = 0%)).
Format: functional
Method in brief: as §1

Compound	Activity [%]
CCC/C=C/C=O	20
C=CC(O)CCC (stereo unspecified)	0
CCCCCCO [1-HEXANOL]	0
CC/C=C\CCOC(C)=O [(Z)-hex-3-en-1-yl acetate]	30
CC/C=C\CCO [CIS-3-HEXENOL]	0
CCCCCC=O [HEXANAL]	5
CCCCCCOC(C)=O [HEXYL ACETATE]	0

What follows are compounds tested on Plutella xylostella (assay: Induction of response in unmated male Plutella xylostella (diamondback moth) assessed as landing moth level at 10 uL measured after 10 min by wind tunnel bioassays (Rvb hexane = 0%)).
Format: functional
Method in brief: as §1

Compound	Activity [%]
CCC/C=C/C=O	20
C=CC(O)CCC (stereo unspecified)	10
CCCCCCO [1-HEXANOL]	5
CC/C=C\CCOC(C)=O [(Z)-hex-3-en-1-yl acetate]	25
CC/C=C\CCO [CIS-3-HEXENOL]	15
CCCCCC=O [HEXANAL]	10
CCCCCCOC(C)=O [HEXYL ACETATE]	5

What follows are compounds tested on Plutella xylostella (assay: Induction of response in unmated male Plutella xylostella (diamondback moth) assessed as flying moth level at 10 uL measured after 10 min by wind tunnel bioassays (Rvb hexane = 5%)).
Format: functional
Method in brief: as §1

Compound	Activity [%]
CCC/C=C/C=O	30
C=CC(O)CCC (stereo unspecified)	20
CCCCCCO [1-HEXANOL]	15
CC/C=C\CCOC(C)=O [(Z)-hex-3-en-1-yl acetate]	40
CC/C=C\CCO [CIS-3-HEXENOL]	25
CCCCCC=O [HEXANAL]	10
CCCCCCOC(C)=O [HEXYL ACETATE]	10

What follows are compounds tested on Plutella xylostella (assay: Potentiation of synthetic pheromone attractant activity in female Plutella xylostella (diamondback moth) in cabbage field assessed as female moth attraction level using sticky traps baited with compound and synthetic pheromone at 1:1 ratio by field trapping method relative to synthetic pheromone alone).
Format: functional

Compound	fold change (FC)
CC/C=C\CCOC(C)=O [(Z)-hex-3-en-1-yl acetate]	6

The compounds below were run on Plutella xylostella (assay: Potentiation of synthetic pheromone attractant activity in female Plutella xylostella (diamondback moth) in cabbage field assessed as female moth attraction level using sticky traps baited with compound and synthetic pheromone at 1:1 ratio by field trapping method relative to compound alone).
Format: functional

Compound	fold change (FC)
CC/C=C\CCOC(C)=O [(Z)-hex-3-en-1-yl acetate]	3

The compounds below were run on Plutella xylostella (assay: Attractant activity in male Plutella xylostella (diamondback moth) in cabbage field assessed as moth capture level using sticky traps baited with compound by field trapping method).
Format: functional, organism-based

Compound	Activity
CC/C=C\CCOC(C)=O [(Z)-hex-3-en-1-yl acetate]	inactive

Each compound was assayed on Plutella xylostella (assay: Potentiation of synthetic pheromone attractant activity in male Plutella xylostella (diamondback moth) in cabbage field assessed as moth capture level using sticky traps baited with compound and synthetic pheromone at 1:1 ratio by field trapping method relative to synthetic pheromone alone).
Format: functional

Compound	Activity [%]
CC/C=C\CCOC(C)=O [(Z)-hex-3-en-1-yl acetate]	20

These compounds were tested on Plutella xylostella (assay: Induction of response in mated female Plutella xylostella (diamondback moth) assessed as landing moth level at 10 uL in presence of synthetic pheromone measured after 10 min by wind tunnel bioassays (Rvb hexane = 0%)).
Format: functional
Method in brief: as §1

Compound	Activity [%]
CCC/C=C/C=O	50
C=CC(O)CCC (stereo unspecified)	20
CCCCCCO [1-HEXANOL]	25
CC/C=C\CCOC(C)=O [(Z)-hex-3-en-1-yl acetate]	60
CC/C=C\CCO [CIS-3-HEXENOL]	45
CCCCCC=O [HEXANAL]	25
CCCCCCOC(C)=O [HEXYL ACETATE]	15

These compounds were tested on Plutella xylostella (assay: Induction of response in mated female Plutella xylostella (diamondback moth) assessed as flying moth level at 10 uL in presence of synthetic pheromone measured after 10 min by wind tunnel bioassays (Rvb hexane = 5%)).
Format: functional
Method in brief: as §1

Compound	Activity [%]
CCC/C=C/C=O	50
C=CC(O)CCC (stereo unspecified)	35
CCCCCCO [1-HEXANOL]	25
CC/C=C\CCOC(C)=O [(Z)-hex-3-en-1-yl acetate]	65
CC/C=C\CCO [CIS-3-HEXENOL]	40
CCCCCC=O [HEXANAL]	35
CCCCCCOC(C)=O [HEXYL ACETATE]	20

Each compound was assayed on Plutella xylostella (assay: Induction of response in unmated female Plutella xylostella (diamondback moth) assessed as landing moth level at 10 uL in presence of synthetic pheromone measured after 10 min by wind tunnel bioassays (Rvb hexane = 0%)).
Format: functional
Method in brief: as §1

Compound	Activity [%]
CCC/C=C/C=O	20
C=CC(O)CCC (stereo unspecified)	5
CCCCCCO [1-HEXANOL]	5
CC/C=C\CCOC(C)=O [(Z)-hex-3-en-1-yl acetate]	30
CC/C=C\CCO [CIS-3-HEXENOL]	20
CCCCCC=O [HEXANAL]	10
CCCCCCOC(C)=O [HEXYL ACETATE]	0

Each compound was assayed on Plutella xylostella (assay: Induction of response in unmated female Plutella xylostella (diamondback moth) assessed as flying moth level at 10 uL in presence of synthetic pheromone measured after 10 min by wind tunnel bioassays (Rvb hexane = 5%)).
Format: functional
Method in brief: as §1

Compound	Activity [%]
CCC/C=C/C=O	25
C=CC(O)CCC (stereo unspecified)	0
CCCCCCO [1-HEXANOL]	5
CC/C=C\CCOC(C)=O [(Z)-hex-3-en-1-yl acetate]	25
CC/C=C\CCO [CIS-3-HEXENOL]	10
CCCCCC=O [HEXANAL]	10
CCCCCCOC(C)=O [HEXYL ACETATE]	5

The compounds below were run on Plutella xylostella (assay: Induction of response in mated male Plutella xylostella (diamondback moth) assessed as landing moth level at 10 uL in presence of synthetic pheromone measured after 10 min by wind tunnel bioassays (Rvb hexane = 0%)).
Format: functional
Method in brief: as §1

Compound	Activity [%]
CCC/C=C/C=O	25
C=CC(O)CCC (stereo unspecified)	10
CCCCCCO [1-HEXANOL]	10
CC/C=C\CCOC(C)=O [(Z)-hex-3-en-1-yl acetate]	35
CC/C=C\CCO [CIS-3-HEXENOL]	20
CCCCCC=O [HEXANAL]	10
CCCCCCOC(C)=O [HEXYL ACETATE]	5

Each compound was assayed on Plutella xylostella (assay: Induction of response in mated male Plutella xylostella (diamondback moth) assessed as flying moth level at 10 uL in presence of synthetic pheromone measured after 10 min by wind tunnel bioassays (Rvb hexane = 0%)).
Format: functional
Method in brief: as §1

Compound	Activity [%]
CCC/C=C/C=O	25
C=CC(O)CCC (stereo unspecified)	5
CCCCCCO [1-HEXANOL]	5
CC/C=C\CCOC(C)=O [(Z)-hex-3-en-1-yl acetate]	35
CC/C=C\CCO [CIS-3-HEXENOL]	15
CCCCCC=O [HEXANAL]	5
CCCCCCOC(C)=O [HEXYL ACETATE]	0

Reference: ChEMBL document CHEMBL3045452, “Behavioral responses of the diamondback moth, Plutella xylostella, to green leaf volatiles of Brassica oleracea subsp. capitata” (2000)
